# Screens deposited in PubChem by several laboratories.
# Sampled rows, rich in hits. Any-hit rate of the full collection: about 1.3%.
# CAL PDZ FP-1 – inhibitors of human CAL PDZ peptide binding | Q9HD26 | purified CAL PDZ, TMR-peptide fluorescence polarization, 1 h | inhibition, % at 20 µM | 0.02% of 330,000 active;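 active = highest replicate inhibition of at least 40%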
#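 Control set: unlabelled peptide and DMSO controls / Material: purified CerCALP PDZ construct / Timing: 1 h incubation at room temperature before polarization reading / Doses: 20 µM, one dose / Detection: fluorescence polarization (mP)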
# Keap1 Nrf2 FP – Keap1-Nrf2 (human) interaction inhibition; Q14145; Keap1 Kelch-Nrf2 peptide fluorescence polarization, 1536-well; inhibition, % at 9.4 µM; 0.15% of 340,000 active; AID 504523; in the data active = inhibition above about 12%;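 also: human Keap1 Kelch domain with fluorescein labeled Nrf2 9mer peptide probe; higher means more block of Keap1 binding to Nrf2 peptide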
# Target sequence (Q14145 whole entry, looked up, the tested form may be a part): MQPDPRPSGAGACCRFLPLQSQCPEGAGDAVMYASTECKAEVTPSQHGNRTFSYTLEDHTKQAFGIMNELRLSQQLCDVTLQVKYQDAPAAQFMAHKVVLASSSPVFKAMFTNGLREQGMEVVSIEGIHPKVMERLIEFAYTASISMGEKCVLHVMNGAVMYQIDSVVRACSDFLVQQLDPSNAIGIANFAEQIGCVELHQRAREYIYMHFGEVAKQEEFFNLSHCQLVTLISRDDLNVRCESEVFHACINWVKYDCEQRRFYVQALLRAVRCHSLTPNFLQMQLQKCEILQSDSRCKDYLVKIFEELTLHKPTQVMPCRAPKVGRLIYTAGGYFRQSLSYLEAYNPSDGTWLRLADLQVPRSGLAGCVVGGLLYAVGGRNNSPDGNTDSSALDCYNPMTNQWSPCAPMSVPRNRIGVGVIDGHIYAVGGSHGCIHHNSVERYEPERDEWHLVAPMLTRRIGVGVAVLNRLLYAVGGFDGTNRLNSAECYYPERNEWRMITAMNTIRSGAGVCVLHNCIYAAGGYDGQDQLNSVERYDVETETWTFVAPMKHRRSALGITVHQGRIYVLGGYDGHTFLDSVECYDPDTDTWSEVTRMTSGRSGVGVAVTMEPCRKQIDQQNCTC
# RTF Ca sens act – increases calcium sensitivity of human cardiac regulated thin filaments | P19429+P45379 | IANBD-labeled TnC RTF fluorescence at EC20 calcium; 0% EC20 calcium, 100% full calcium | activation, % at 7.2 µM | 0.24% of 340,000 active | AID 493008;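 active = activation above the mean over all tested compounds plus 3 SD, cut at about 30% in these data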;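 also: rise in fluorescence read as greater calcium sensitivity of cardiac thin filaments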
# LANA DNA inh – inhibitors of KSHV LANA C-terminal domain DNA binding | MBP-C-LANA/FAM-LBS DNA binding, fluorescence polarization | inhibition, % at 9 µM | 0.078% of 340,000 active;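 active = highest replicate inhibition at or above 60% at 9 µM, even if other replicates fall short; inactive = all replicates below 60% inhibition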
# CAL PDZ FP-2 – blocks peptide binding to the human CAL PDZ domain. Q9HD26. purified CAL PDZ, TMR-peptide fluorescence polarization, 1 h. inhibition, % at 24.9 µM. 0.92% of 300,000 active. AID 602252;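 active = mean inhibition of at least 30% with at least half of replicates also reaching 30%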
# RTF Ca sens inh – cardiac RTF calcium desensitization; IANBD-labeled cardiac RTF, Ca2+ fluorescence; 0.12% of 340,000 active; inhibition, % at 7.15 µM; P19429+P45379;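 active = inhibition above the mean inhibition of all tested compounds plus 3 SD, cut at about 17% in these data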;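 also: assay run at fixed EC70 calcium of 1.6 mM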
# A number is an active result; . = inactive; / = no result given; + = active, no number.
SMILES,CAL PDZ FP-1,Keap1 Nrf2 FP,RTF Ca sens act,LANA DNA inh,CAL PDZ FP-2,RTF Ca sens inh
Cc1cccc(NC(=O)c2sccc2-n2cccc2)c1C,/,.,.,.,32.1,.
CC(=O)c1ccc(NC(=O)Cn2cnc(S(=O)(=O)N3CCCCC3)c2)cc1,.,.,.,/,.,.
O=c1cc(-c2cccc(Br)c2)nc(-c2ccccc2F)o1,.,.,.,.,.,.
O=C1/C(=C/c2ccc([N+](=O)[O-])cc2)C=C(c2ccccc2)N1c1ccc(O)cc1,.,.,.,.,.,.
CC(=O)Nc1ccc(S(=O)(=O)N(C)CC(=O)OCC(=O)c2ccc3c(c2)NC(=O)CO3)cc1,.,.,.,.,.,.
CCC1Oc2ccc(C)cc2N(CC(=O)NCCCN2CCCC2)C1=O (centres undefined),.,.,.,.,35.8,.
CCOc1ccccc1C=NNC(=O)C(=O)NN=Cc1ccccc1OCC,.,.,.,.,.,.
COc1ccc(/C=C2\CCc3c2nc2ccccc2c3C(=O)O)cc1OC,.,.,.,.,.,.
O=C(C(=O)N1CCCc2ccccc21)c1cn(CC(=O)N2CCOCC2)c2ccccc12,.,.,.,.,.,.
CCSC1=N/C(=C\C=C2/Oc3ccccc3N2CC)C(=O)S1,.,.,39.3,.,.,.
Nc1nnc(SCC(=O)NNC(=O)c2ccccc2)s1,.,.,.,.,.,.
Cc1nc2ccccc2c(=O)n1CCc1ccccc1,.,.,.,.,.,.
Fc1cccc(COc2ccccc2C(=S)N2CCCC2)c1,/,.,.,.,43,.
COc1ccc(C)cc1Nc1n[n+](-c2ccccc2)c(-c2ccc(NC(C)=O)cc2)s1,.,.,.,.,.,.
C/C(=C\C(=O)O)C(=O)Nc1nccs1,.,.,.,.,.,.
CC1=CC2=NC(=O)/C(=C/c3coc4ccc(Cl)cc4c3=O)C(=N)N2O1,.,.,58.3,.,/,.
COCc1cc(CN2CCCC(C(=O)Nc3cccc(-n4cnnn4)c3)C2)ccc1OC (centres undefined),.,.,.,.,.,.
C/C(Cl)=C\Cn1c(O)c(N=NC(N)=S)c2ccccc21,.,.,.,.,75.6,.
COc1cc(N2CCCC2)c(OC)cc1/C=C(/C#N)c1cccc(F)c1,.,.,.,.,/,.
COc1cc(/C=N/NC(=O)CSc2n[nH]c(=O)[nH]c2=O)cc(OC)c1O,.,.,.,.,.,.
CC1CCCC(C)N1C(=C(Cl)Cl)C(=C1SCCS1)[N+](=O)[O-] (centres undefined),.,.,.,.,.,.
COc1cccc(C2(O)CCN(C(=O)C(C)C)CC2)c1,.,.,.,.,60.5,.
CC(C)CNC(=O)CC1Nc2ccccc2NC1=O (centres undefined),/,.,.,.,95.4,.
C/C(Cc1ccccc1)=N\NC(=O)CNC(=O)c1ccc(Cl)cc1,.,.,.,.,/,.
O=C(Nc1ccc(N2CCOCC2)c(Cl)c1)c1cccnc1,.,.,.,.,/,.
SMILES,CAL PDZ FP-1,Keap1 Nrf2 FP,RTF Ca sens act,LANA DNA inh,CAL PDZ FP-2,RTF Ca sens inh
CC(C)[C@H](NC(=O)c1ccco1)C(=O)OCC(=O)Nc1cccc(F)c1,.,.,.,.,68.8,.
Clc1ccc2nc3ccccn3c2c1,.,.,.,.,53.4,.
O=C(CSc1nc2ccc(N3CCOCC3)cc2c(=O)n1CCc1ccccc1)NCC1CCCO1 (centres undefined),.,.,.,.,68,.
Nc1cc(S(=O)(=O)O)cc([N+](=O)[O-])c1O,.,.,.,81,.,.
CCCCC(=O)Nc1ccc2c(c1)oc1ccccc12,.,.,.,.,56,.
O=C([C@@H]1CCCN1C(=O)c1cccs1)N1CCN(S(=O)(=O)c2cccc(F)c2)CC1,.,.,.,.,/,.
Cc1ccc(C(=O)OC(C)C(=O)Nc2ccc(Cl)cn2)s1 (centres undefined),.,.,.,.,.,.
O=C(CN1C(=O)COc2ccc(Cl)cc21)NCC1CCCO1 (centres undefined),.,.,.,.,35.2,.
NS(=O)(=O)c1ccc(NC(=O)COC(=O)CCC2CCCCC2)cc1,.,.,.,.,.,.
CCCN1C(=O)/C(=C/c2ccc(N3CCCC3)c(C)c2)NC1=S,.,.,68,.,.,.
CN(C)S(=O)(=O)N1CCN(S(=O)(=O)c2ccccc2)CC1,.,.,.,.,59,.
Cc1ccc(C)c(-n2cc(CNCCc3cnccn3)c(-c3ccccc3)n2)c1,.,.,.,.,52.8,.
CCC(CC)C(=O)NCCc1ccc(OC)cc1,.,.,.,.,.,.
COc1ccc(S(=O)(=O)N(CC(=O)N2CCN(c3ccccc3)CC2)c2ccccc2)cc1,.,.,.,.,.,.
O=C(NCc1ccccn1)c1cc(S(=O)(=O)N2CCCCC2)ccc1Cl,.,.,.,.,.,.
Cc1cc2nc3c(=O)n(CCc4ccccc4)c(=O)[nH]c3nc2cc1N,.,.,516,.,.,.
COc1ccc2ccccc2c1/C=N/O,.,.,.,.,35.9,.
O=C(CCCN1C(=O)/C(=C/c2ccccc2)SC1=S)Nc1ccc(C(=O)O)c(O)c1,.,.,.,.,.,.
CC(Oc1ccccc1)C(=O)Nc1cccc(NC(=O)c2ccco2)c1 (centres undefined),/,.,.,.,118.5,.
CC(C)Oc1ccc(C2NC(=O)c3ccccc3O2)cc1 (centres undefined),.,.,.,.,.,.
N#CC1=C(N)OC2=C(CC/C2=C\c2ccccc2)C1c1ccccc1 (centres undefined),.,.,127.3,.,.,.
Cc1c(C)c2ccc(OC(C)C(=O)NCCCn3ccnc3)c(C)c2oc1=O (centres undefined),.,.,.,.,71,.
O=c1[nH]c2ccccc2cc1CN(CC1CCCO1)S(=O)(=O)c1ccccc1 (centres undefined),.,.,.,.,66.0,.
COc1ccccc1Oc1ccc(-c2cnc3ccccc3n2)cc1[N+](=O)[O-],.,.,/,.,.,/
N#Cc1cc(C(=O)c2ccccc2O)cn(-c2nccs2)c1=O,.,.,62.4,.,.,.
Cn1cc(C(=O)C(=O)N2CCCc3ccccc32)c2ccccc21,.,.,.,.,34.1,.
CN(Cc1ccccc1)S(=O)(=O)c1ccc(N2CCOCC2)nc1,.,.,.,.,72.6,.
